CRFR2-BP ag: agonists of human CRF-binding protein/CRF-R2 receptor complex | HEK293 CRF-R2/CRF-BP, calcium dye fluorescence (FLIPR); percent of saturating CRF peptide response | activation, % at 13.2 µM | actives 0.46% (n = 350,000);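 active means activation of at least 50%, plus an integration ratio under a set limit after plate pattern correction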;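 further: plate controls were neutral control wells without compound for no effect and CRF at EC100 for full effect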
HNF4A DNA FP: change in binding of human HNF4 alpha to DNA; P41235; HNF4a-FITC DNA binding, fluorescence polarization, 1 h; activity change, % at 10 µM; actives 0.3% (n = 360,000); in the data active means activity change above about 30%, passing the limit was not always enough
CRFR2-BP antag: antagonists of CRF-binding protein/CRF-R2 receptor complex; inhibition, % at 11.8 µM; actives 0.59% (n = 350,000); AID 588475; HEK293 CRF-R2/CRF-BP, CRF-induced calcium fluorescence;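 active means inhibition of the ligand-induced calcium signal above about 50% at the single tested concentration, limit read from the data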
TPT1 inhibitor: inhibitors of Candida albicans tRNA 2'-phosphotransferase TPT1; recombinant caTPT1, FP RNA substrate dephosphorylation; inhibition, % at 5 µM; actives 0.81% (n = 300,000);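 active means inhibition above the mean of all tested compounds plus 3 SD, set per screening campaign, cut at about 24% in these data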;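 further: plate controls were DMSO alone for no effect and ferristatin control at 100 nM for full effect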
CSN inh: CSN deneddylation inhibition. Q92905. Purified CSN, SCF-Nedd8-OG deneddylation, fluorescence polarization. inhibition, % at 12.5 µM. actives 0.38% (n = 360,000);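 active means pattern-corrected inhibition above about 35%, with an unprinted fluorescence ratio check between 0.5 and 1.5, limit read from the data, passing the limit was not always enough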;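 further: 0% = enzyme with substrate and 100% = substrate without enzyme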
Target sequence (Q92905 whole entry, looked up, one chain of several): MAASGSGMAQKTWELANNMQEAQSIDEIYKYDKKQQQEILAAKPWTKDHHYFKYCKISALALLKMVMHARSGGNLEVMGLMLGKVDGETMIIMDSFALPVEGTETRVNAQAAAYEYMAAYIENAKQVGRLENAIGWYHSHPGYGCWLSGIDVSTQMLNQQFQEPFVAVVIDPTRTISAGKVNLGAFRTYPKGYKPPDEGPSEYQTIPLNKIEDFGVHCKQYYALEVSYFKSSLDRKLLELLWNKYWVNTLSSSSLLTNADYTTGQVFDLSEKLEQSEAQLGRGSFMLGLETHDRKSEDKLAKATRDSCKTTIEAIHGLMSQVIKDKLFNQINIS
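Test system: purified human Csn5 enzyme expressed in HEK293T cells. Amount: 0.24 nM enzyme. Reagent: SCFSkp2-Nedd8OG substrate at 10 nM final. Schedule: 90 min incubation of compound, enzyme and substrate at room temperature. Detection: fluorescence polarization. Read-out: % inhibition of substrate cleavage by Csn5.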
Rpn11 block: inhibitors of human proteasome Rpn11. human 26S proteasome, Ub4-pepOG fluorescence polarization; 20S core pre-blocked with epoxomicin. calls only at 20 µM. actives 0.59% (n = 360,000). AID 588493;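 active means inhibition at 20 µM, scaled to each plate's controls, above about 33%, limit read from the data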
Target sequence (O00487 whole entry, looked up): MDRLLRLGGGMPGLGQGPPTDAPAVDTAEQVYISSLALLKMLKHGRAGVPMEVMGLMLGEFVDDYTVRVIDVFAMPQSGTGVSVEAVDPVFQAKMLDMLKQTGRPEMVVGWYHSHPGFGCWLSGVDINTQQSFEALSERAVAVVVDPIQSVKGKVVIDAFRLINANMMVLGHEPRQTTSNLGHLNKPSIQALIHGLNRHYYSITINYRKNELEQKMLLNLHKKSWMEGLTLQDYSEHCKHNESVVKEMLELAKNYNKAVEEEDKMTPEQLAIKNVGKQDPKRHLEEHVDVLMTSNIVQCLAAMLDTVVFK
Rpn11 confirm: confirmation of human proteasome Rpn11 inhibitors. actives 29% (n = 1,900). shares compounds with Rpn11 block. purified human 26S proteasome, Ub4-pepOG fluorescence polarization; proteasome pretreated with epoxomicin. inhibition, % at 20 µM. AID 602318
MMP-2 counter: MMP-2 (human) inhibition counter-screen. shares compounds with Rpn11 block. recombinant MMP-2, FRET peptide cleavage fluorescence. inhibition, % at 20 µM. actives 4% (n = 1,900);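 further: human MMP-2 activated beforehand with APMA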
Thrombin FP: blocks bovine thrombin, flagging nonselective RPN11 hits | shares compounds with Rpn11 block | bovine thrombin cleavage of Ub4-pepOG, fluorescence polarization | inhibition, % at 20 µM | actives 13% (n = 1,900);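 active means mean inhibition at least 40% at 20 µM, or signal 3 deviations below plate average, so some actives read negative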;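 further: plate controls were thrombin with DMSO for no effect and buffer wells lacking thrombin for full effect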
An asterisk follows results filed as active; i = inactive; · = no result shown; + = active, no number. The list is not random: actives were taken first. Their share in the collection is about 2.3%. Unless noted, no stated cut-off is given here; in the data, active means inhibition above about 40%; inactive means the rest.

SMILES	CRFR2-BP ag	HNF4A DNA FP	CRFR2-BP antag	TPT1 inhibitor	CSN inh	Rpn11 block	Rpn11 confirm	MMP-2 counter	Thrombin FP
Cc1ccc(C)c(Cn2nc(-c3ccccc3)ccc2=O)c1	-1	-4	-5	-1	3	i	·	·	·
Cc1cc(C)c(S(=O)(=O)N(C)CC(=O)NCCCn2ccnc2)c(C)c1	-1	-2	5	-3	-3	i	·	·	·
COc1ccc([N+](=O)[O-])cc1NS(=O)(=O)c1ccc(C)cc1	-3	3	21	3	2	i	·	·	·
CCN(CC)S(=O)(=O)c1ccc2c(c1)nc(CCC(=O)OCC(=O)Nc1cc(Cl)cc(Cl)c1)n2C	3	1	-10	1	0	i	·	·	·
Cc1ccc(Nc2nc(-c3ccc(C)cc3)c(CC(=O)O)s2)cc1	3	16	11	9	65*	+	33	10	20
CCOC(=O)NC(=S)Nc1cccc(NC(=S)NC(=O)OCC)c1	-1	-5	9	2	-4	i	·	·	·
CCc1cc2c(COC(=O)c3cccc(S(C)(=O)=O)c3)cc(=O)oc2cc1O	-1	0	6	0	-1	i	·	·	·
O=C(COC(=O)CCNS(=O)(=O)c1ccc(Cl)cc1)Nc1ccccc1OC(F)F	-1	40*	1	·	-2	+	-21	-38	-24
COc1ccc(C)cc1NC(=O)CN1CCN(S(=O)(=O)c2ccc(Br)cc2)CC1	1	4	6	0	0	i	·	·	·
COc1ccc(NS(=O)(=O)c2ccc(C)c(NC(=O)CN3C(=O)NC4(CCCC4)C3=O)c2)cc1	1	40	-2	·	109*	+	76*	-132	4
COc1cc(/C=C(\C#N)C(=O)Nc2cc(C(F)(F)F)ccc2Cl)ccc1OCC(=O)Nc1cccc(C(F)(F)F)c1	11	21	-7	12	-1	+	59*	6	39
CCc1ccc(N2C(=O)c3sc4nnc(C)c(=O)n4c3C2=O)cc1	0	1	-6	1	1	i	·	·	·
O=C(NCc1n[nH]c(=S)n1-c1ccc(F)cc1)c1ccc(S(=O)(=O)N2CCOCC2)cc1	-1	32*	7	-2	1	+	-5	53*	-10
N#CNC(=Nc1cccc(F)c1)SCc1ccccc1	36	-1	64*	-2	-5	+	-24	-28	-25
CN(C)S(=O)(=O)c1cccc(NC(=O)c2cc3c(=O)n4ccccc4nc3s2)c1	1	7	-2	-2	0	+	0	9	-2
COc1ccc([N+](=O)[O-])cc1NS(=O)(=O)c1cccc(C(=O)OC2CCOC2=O)c1 (stereo unspecified)	1	-4	15	·	0	i	·	·	·
C[C@H](CO)N1C[C@H](C)[C@@H](CN(C)C(=O)Nc2cccc(F)c2)Oc2ncc(Br)cc2C1=O	-2	-1	7	·	0	+	8	-20	0
O=C(N/N=C/c1sc(N2CCOCC2)nc1-c1ccccc1)c1ccccc1O	7	3	19	8	3	+	12	-34	-8
CCCCOC(=O)c1ccc(NC(=O)C(CCS(C)(=O)=O)NC(C)=O)cc1 (stereo unspecified)	1	5	-14	5	2	+	-15	-38	-8
COc1cc(/C=C/c2[nH]c(=O)[nH]c(=O)c2[N+](=O)[O-])ccc1OCCC(C)C	1	1	-3	-4	0	+	28	-20	-20
CC1CCN(CCCNC(=O)c2coc3nc4ccccc4nc23)CC1	-2	-1	13	7	-9	i	·	·	·
Cc1ccc(NC(=O)CN2C(=O)S/C(=C\c3ccc(OCC(=O)O)c(Br)c3)C2=O)cc1	-3	-4	32	1	0	i	·	·	·
CCC(=O)N1CCc2cc(S(=O)(=O)N3CCc4ccccc4C3)ccc21	-1	0	-17	-2	78*	+	8	6	11
CCOC(=O)c1c(NC(=O)c2cc(-c3ccc(O)cc3)on2)sc(C(C)=O)c1C	-1	154*	0	2	10	+	-14	-32	-6
O=C(c1cn(-c2ccccc2)nc1-c1cccnc1)N1CCCC(C(F)(F)F)C1 (stereo unspecified)	-1	1	-9	-1	3	i	·	·	·
SMILES	CRFR2-BP ag	HNF4A DNA FP	CRFR2-BP antag	TPT1 inhibitor	CSN inh	Rpn11 block	Rpn11 confirm	MMP-2 counter	Thrombin FP
NC(=O)CC(NC(=O)Cc1ccc(Br)cc1)c1ccc(NCCc2ccc(Cl)cc2)c([N+](=O)[O-])c1 (stereo unspecified)	5	18	11	·	10	+	33	5	-1
COc1ccc(CCn2c(O)cc3nn(-c4nc5ccccc5s4)c(=O)c-3c2C)cc1	0	-31	2	24	62	+	8	-6	16
Oc1ccc2ccccc2c1C=NCc1ccccc1	-2	-2	5	-1	-2	i	·	·	·
Cc1ccccc1CNC(=O)c1ccccc1NS(C)(=O)=O	-2	9	32	1	-16	i	·	·	·
Cc1cc(C)cc(NS(=O)(=O)c2ccc(NC(=S)Nc3ccccc3)cc2)c1	-1	-1	9	-1	-2	i	·	·	·
Cc1ccc(OCCCC(=O)NC2CCCCC2)cc1	-5	0	9	-1	-2	i	·	·	·
COc1cc(C2Nc3cc(Cl)c(S(N)(=O)=O)cc3S(=O)(=O)N2)ccc1OCc1ccccc1 (stereo unspecified)	1	1	3	1	9	i	·	·	·
CCOC(=O)c1noc(C)c1C(=O)Nc1cccc(F)c1	7	-1	-49	0	-5	+	-1	-41	1
CC(=O)c1sc(NC(=O)CCCOc2ccc(Cl)cc2)nc1C	-1	24	-8	4	5	+	12	14	-9
O=C(CCC(=O)Nc1ccccc1Cl)NNC(=O)c1ccco1	-2	-4	27	1	-4	+	-4	1	-13
CCN(CC)c1ccc(NC(=S)NC(=O)C2CCC2)cc1	1	-1	-4	0	4	i	·	·	·
